Test results reported in ChEMBL document CHEMBL2434844, “Synthesis, antimicrobial, antioxidant activities of novel 6-aryl-5-cyano thiouracil derivatives” (Eur J Med Chem, 2013).
≈ marks a conversion by molar mass, not a printed value. Calls of active or inactive are those of the source. The calls are words filed in the database; no cut-off is given here.

Experiments:
Format in all cases: functional
Candida albicans [1] = assay: Antifungal activity against Candida albicans ATCC 26555 at 50 ug/ml after 48 hrs by disc-diffusion method; details: ATCC 26555, 48 h, read-out: DIZ
Aspergillus flavus [2] = assay: Antifungal activity against Aspergillus flavus ATCC 11495 after 24 hrs by microdilution technique
Aspergillus flavus [3] = assay: Antifungal activity against Aspergillus flavus ATCC 11495 at 50 ug/ml after 48 hrs by disc-diffusion method; details: ATCC 11495, 48 h, read-out: DIZ
Method in brief: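 Disc diffusion per Bauer et al., following NCCLS conditions, on nutrient agar or Mueller-Hinton agar. Compounds were dissolved in sterile DMSO at 10 mg/mL stock, filtered at 0.2 µm and stored frozen at -15 °C. Test discs carried 10 mg/disc in DMSO, and fluconazole reference was 50 µg/mL. After 48 h incubation at 28 °C, inhibition zone diameter was read in mm.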

Candida albicans [4] = assay: Antifungal activity against Candida albicans ATCC 26555 after 24 hrs by microdilution technique
Method in brief: (§1)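 MIC by agar microdilution on Mueller-Hinton agar per NCCLS 1997. Bacteria subcultured overnight at 37 °C on MHA, Candida on SDA at 35 °C for 24-48 h, each passaged at least twice. Incubated 37 °C in humid chamber, read after 24 h.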

Candida albicans [5] = assay: Antifungal activity against Candida albicans ATCC 26555 at 10 mg/disc after 48 hrs by disc-diffusion method
Method in brief: (§2)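 Disc diffusion per Bauer method under NCCLS conditions on nutrient agar/Mueller-Hinton agar. Compound dissolved in sterile DMSO at 10 mg/mL, filtered 0.2 µm, stored frozen at -15 °C; 10 mg/disc in DMSO applied. DMSO control. Inhibition zone diameter measured in mm after 48 h incubation at 28 °C.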

Escherichia coli [6] = assay: Antibacterial activity against Escherichia coli ATCC 11775 at 10 mg/disc after 48 hrs by disc-diffusion method; method in brief: as §2
Staphylococcus aureus [7] = assay: Antibacterial activity against Staphylococcus aureus ATCC 12600 at 10 mg/disc after 48 hrs by disc-diffusion method; method in brief: as §2
Bacillus cereus [8] = assay: Antibacterial activity against Bacillus cereus ATCC 14579 at 10 mg/disc after 48 hrs by disc-diffusion method; method in brief: as §2
Bacillus cereus [9] = assay: Antibacterial activity against Bacillus cereus ATCC 14579 after 24 hrs by microdilution technique; method in brief: as §1
[10] = tested on: Radical scavenging activity; assay: Antioxidant activity assessed as DPPH free radical scavenging activity after 20 mins by UV-visible spectrophotometric analysis
Method in brief: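 Kept in the dark at room temperature for 20 min, then absorbance read at 517 nm against DPPH blank, DMSO baseline. % scavenging = [(Ac−At)/Ac]×100; IC50 (µg/mL) from concentration plot; mean ± SEM, n=3, 8 replica each.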

Staphylococcus aureus [11] = assay: Antibacterial activity against Staphylococcus aureus ATCC 12600 after 24 hrs by microdilution technique; method in brief: as §1
Aspergillus flavus [12] = assay: Antifungal activity against Aspergillus flavus ATCC 11495 at 10 mg/disc after 48 hrs by disc-diffusion method; method in brief: as §2
Escherichia coli [13] = assay: Antibacterial activity against Escherichia coli ATCC 11775 after 24 hrs by microdilution technique; method in brief: as §1
Staphylococcus aureus [14] = assay: Antibacterial activity against Staphylococcus aureus ATCC 12600 at 10 mg/ml after 48 hrs by disc-diffusion method; details: ATCC 12600, 48 h, read-out: DIZ
Method in brief: (§3)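 Disc-diffusion reference: penicillin at 10 mg/mL on nutrient agar/Mueller-Hinton agar per Bauer method; inhibition zone diameter (mm) read after 48 h at 28 °C.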

Escherichia coli [15] = assay: Antibacterial activity against Escherichia coli ATCC 11775 at 10 mg/ml after 48 hrs by disc-diffusion method; details: DSM 30083 = JCM 1649, 48 h, read-out: DIZ; method in brief: as §3
Bacillus cereus [16] = assay: Antibacterial activity against Bacillus cereus ATCC 14579 at 10 mg/ml after 48 hrs by disc-diffusion method; details: ATCC 14579, 48 h, read-out: DIZ; method in brief: as §3

Structure (SMILES) | MIC (Aspergillus flavus [2]; ATCC 11495, 24 h) [µg/mL] | diameter of the inhibition zone (DIZ) (Candida albicans [5]) | diameter of the inhibition zone (DIZ) (Escherichia coli [6]; DSM 30083 = JCM 1649) | MIC (Aspergillus flavus [2]) | diameter of the inhibition zone (DIZ) (Staphylococcus aureus [7]) | diameter of the inhibition zone (DIZ) (Bacillus cereus [8]) | MIC (Bacillus cereus [9]) | Activity [10] | IC50 [10] [µg/mL] | MIC (Candida albicans [4]) | MIC (Staphylococcus aureus [11]; ATCC 12600, 24 h) [µg/mL] | diameter of the inhibition zone (DIZ) (Aspergillus flavus [12]) | MIC (Escherichia coli [13]; DSM 30083 = JCM 1649) | diameter of the inhibition zone (DIZ) (Escherichia coli [6]) [mm] | MIC (Bacillus cereus [9]; ATCC 14579, 24 h) [µg/mL] | MIC (Escherichia coli [13]; DSM 30083 = JCM 1649, 24 h) [µg/mL] | other results
OC(Cn1cncn1)(Cn1cncn1)c1ccc(F)cc1F [FLUCONAZOLE] | 16 (≈ 52.2 µM) | – | – | – | – | – | – | – | – | – | – | – | – | – | – | – | zone of inhibition at 50 µg/mL (Candida albicans [1]): 20 mm; zone of inhibition at 50 µg/mL (Aspergillus flavus [3]): 21 mm; MIC (Candida albicans [4]; ATCC 26555, 24 h): 16 µg/mL (≈ 52.2 µM)
N#Cc1c(-c2ccc(F)cc2)[nH]c(=S)n2c(=O)[nH]nc12 | – | inactive | inactive | inactive | 12 mm | inactive | inactive | Dose-dependent effect | 19.62 (≈ 68.3 µM) | inactive | 32 (≈ 111 µM) | inactive | inactive | – | – | – | –
N#Cc1c(NN)nc(=S)[nH]c1-c1ccc(F)cc1 | 32 (≈ 122 µM) | inactive | – | – | 15 mm | 12 mm | – | Dose-dependent effect | 15.24 (≈ 58.3 µM) | inactive | 16 (≈ 61.2 µM) | 13 mm | – | 14 | 64 (≈ 245 µM) | 32 (≈ 122 µM) | –
CC1(C)S[C@@H]2[C@H](NC(=O)Cc3ccccc3)C(=O)N2[C@H]1C(=O)O [PENICILLIN G] | – | – | – | – | – | – | – | – | – | – | 16 (≈ 47.8 µM) | – | – | – | 32 (≈ 95.7 µM) | – | zone of inhibition at 10000 µg/mL (Staphylococcus aureus [14]): 16 mm; zone of inhibition at 10000 µg/mL (Escherichia coli [15]): 12 mm; zone of inhibition at 10000 µg/mL (Bacillus cereus [16]): 13 mm
Cc1nnc2c(C#N)c(-c3ccc(F)cc3)[nH]c(=S)n12 | – | inactive | inactive | inactive | inactive | inactive | inactive | Dose-dependent effect | 72.03 (≈ 252 µM) | inactive | – | inactive | inactive | – | – | – | MIC (Staphylococcus aureus [11]): inactive
COc1ccc(/C=N/Nc2nc(=S)[nH]c(-c3ccc(F)cc3)c2C#N)cc1 | 16 (≈ 42.2 µM) | 18 mm | – | – | 23 mm | 21 mm | – | Dose-dependent effect | 12.68 (≈ 33.4 µM) | – | 16 (≈ 42.2 µM) | 18 mm | – | 19 | 16 (≈ 42.2 µM) | 16 (≈ 42.2 µM) | MIC (Candida albicans [4]; ATCC 26555, 24 h): 16 µg/mL (≈ 42.2 µM)
N#Cc1c(N/N=C/c2ccccc2)nc(=S)[nH]c1-c1ccc(F)cc1 | 16 (≈ 45.8 µM) | 19 mm | – | – | 24 mm | 22 mm | – | Dose-dependent effect | 13.8 (≈ 39.5 µM) | – | 16 (≈ 45.8 µM) | 19 mm | – | 19 | 16 (≈ 45.8 µM) | 16 (≈ 45.8 µM) | MIC (Candida albicans [4]; ATCC 26555, 24 h): 16 µg/mL (≈ 45.8 µM)
O=C1O[C@H]([C@@H](O)CO)C(O)=C1O [ASCORBIC ACID] | – | – | – | – | – | – | – | Dose-dependent effect | 10 (≈ 56.8 µM) | – | – | – | – | – | – | – | –
COc1cc(-c2[nH]c(=S)n3c(C)nnc3c2C#N)cc(OC)c1OC | – | inactive | inactive | inactive | inactive | inactive | inactive | Dose-dependent effect | 31.15 (≈ 87.2 µM) | inactive | – | inactive | inactive | – | – | – | MIC (Staphylococcus aureus [11]): inactive
N#Cc1c(-c2ccc(F)cc2)[nH]c(=S)n2c(=O)c(=O)[nH]nc12 | 16 (≈ 50.7 µM) | inactive | inactive | – | 14 mm | inactive | inactive | Dose-dependent effect | 14.72 (≈ 46.7 µM) | inactive | 32 (≈ 101 µM) | 18 mm | inactive | – | – | – | –
COc1cc(-c2[nH]c(=S)nc(NN)c2C#N)cc(OC)c1OC | – | inactive | – | inactive | 11 mm | 10 mm | – | Dose-dependent effect | 6.21 (≈ 18.6 µM) | inactive | 64 (≈ 192 µM) | inactive | – | 12 | 64 (≈ 192 µM) | 32 (≈ 96 µM) | –
COc1cc(-c2[nH]c(=S)n3c(=O)c(=O)[nH]nc3c2C#N)cc(OC)c1OC | 16 (≈ 41.3 µM) | inactive | inactive | – | 14 mm | inactive | inactive | Dose-dependent effect | 8.55 (≈ 22.1 µM) | inactive | 32 (≈ 82.6 µM) | 17 mm | inactive | – | – | – | –
Cc1nnc2c(C#N)c(-c3ccc(Br)cc3)[nH]c(=S)n12 | – | inactive | inactive | inactive | inactive | inactive | inactive | – | – | inactive | – | inactive | inactive | – | – | – | MIC (Staphylococcus aureus [11]): inactive
N#Cc1c(-c2ccc(Br)cc2)[nH]c(=S)n2cnnc12 | 16 (≈ 48.2 µM) | 16 mm | – | – | 21 mm | 17 mm | – | – | – | – | 16 (≈ 48.2 µM) | 17 mm | – | 12 | 16 (≈ 48.2 µM) | 16 (≈ 48.2 µM) | MIC (Candida albicans [4]; ATCC 26555, 24 h): 16 µg/mL (≈ 48.2 µM)
COc1cc(-c2[nH]c(=S)n3c(=O)[nH]nc3c2C#N)cc(OC)c1OC | – | inactive | inactive | inactive | 10 mm | inactive | inactive | Dose-dependent effect | 9.34 (≈ 26 µM) | inactive | 64 (≈ 178 µM) | inactive | inactive | – | – | – | –
COc1cc(-c2[nH]c(=S)nc(-n3nc(C)cc3C)c2C#N)cc(OC)c1OC | – | inactive | – | inactive | 11 mm | 11 mm | – | – | – | inactive | 32 (≈ 80.5 µM) | inactive | – | 12 | 32 (≈ 80.5 µM) | 32 (≈ 80.5 µM) | –
COc1ccc(/C=N/Nc2nc(=S)[nH]c(-c3cc(OC)c(OC)c(OC)c3)c2C#N)cc1 | 32 (≈ 70.9 µM) | 15 mm | – | – | 17 mm | 15 mm | – | – | – | – | 32 (≈ 70.9 µM) | 15 mm | – | 12 | 32 (≈ 70.9 µM) | 32 (≈ 70.9 µM) | MIC (Candida albicans [4]; ATCC 26555, 24 h): 32 µg/mL (≈ 70.9 µM)
